Values joined by “and” are separate entries in the source; they are usually repeats but may differ in a detail not shown here. Equal entries are not always repeated.
Target: Methionine--tRNA ligase, mitochondrial (Homo sapiens) (UniProt Q96GW9)
Assay: human mtMetRS tRNA charging inhibition – biochemical, radioactivity, round 1, selectivity assay for T. brucei MetRS inhibitor project, late-stage follow-up (AID 743061);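 further: 0% = DMSO with full reaction and 100% = DMSO wells lacking tRNA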
Conditions: recombinant human mtMetRS, [3H]Met tRNA charging, at 10 µM, stronger effect = higher value
Summary of the method: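 System: recombinant human mitochondrial methionyl-tRNA synthetase (MetRS); Buffer or medium: pH 8.0 reaction buffer containing 2.5 mM ATP; Controls: high DMSO, low without tRNA; Reagent: [3H]Met 240 nM plus bulk E. coli tRNA; Schedule: 15 min preincubation, 1 h reaction, room temperature; Measured by: scintillation counts of TCA-precipitated charged tRNA on filters.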

| Compound | inhibition |
| --- | --- |
| COc1ccc(NC(=O)C2CC(=O)n3c(nc4ccccc43)N2)cc1 (centres undefined) | -2.5% |
| O=C1[C@@H]2Cc3c([nH]c4ccccc34)C(c3cccc([N+](=O)[O-])c3)N2C(=O)CN1CCCO (some centres undefined) | 4.46% |
| C[C@H](O)[C@@H]1C(=O)N2CCc3c([nH]c4ccccc34)[C@@H]2C[C@@H]1N(C)Cc1ccc2c(c1)OCO2 | 24.8% |
| O=C(Cn1cc(C(=O)C(=O)N2CCCC2)c2ccccc21)Nc1ccccc1 | -0.86% |
| O=C1CC(SCc2nc3ccccc3[nH]2)C(=O)N1c1cccc(Cl)c1 (centres undefined) | -0.68% |
| COc1ccc(CCN(C(=O)c2cccc(F)c2)C2CC(=O)N(c3ccc(Br)cc3)C2=O)cc1 (centres undefined) | 4.36% |
| O=C(Nc1ccc(F)c(Cl)c1)C1CC(=O)n2c(nc3ccccc32)N1 (centres undefined) | 4.32% and 12.5% |
| Cc1ccc(CNC(=O)CSc2nnc3c(n2)[nH]c2ccc(C)cc23)cc1 | 5.9% |
| CCN(C(=O)Cn1cc(C(=O)C(=O)N2CCOCC2)c2ccccc21)c1ccccc1 | -14.2% |
| O=C(Cn1cc(C(=O)C(=O)N2CCOCC2)c2ccccc21)Nc1cccc(C(F)(F)F)c1 | -6.56% |
| O=C(Cn1cc(C(=O)c2ccccc2)c2ccccc21)Nc1cccc(C(F)(F)F)c1 | 9.64% |
| CC(C)OCCCN1CC(=O)N2C(c3cccc([N+](=O)[O-])c3)c3[nH]c4ccccc4c3C[C@H]2C1=O (some centres undefined) | -3.65% |
| CCOC(=O)N1CCC(Nc2c(Nc3ccc(F)cc3)c(=O)c2=O)CC1 | -4.56% |
| CN1CC(=O)N2C(c3cccc([N+](=O)[O-])c3)c3[nH]c4ccccc4c3C[C@H]2C1=O (some centres undefined) | 14% |
| CN(CC(=O)Nc1ccc(Cl)cc1)C(=O)c1ccc(-n2cncn2)c([N+](=O)[O-])c1 | -19.1% |
| Cc1ccc(C(=O)NCCc2nc3ccccc3[nH]2)cc1C | 1.68% |
| CC(=O)N(CCc1ccccc1)C1CC(=O)N(c2ccc(Cl)cc2)C1=O (centres undefined) | -2.95% |

| Compound | inhibition |
| --- | --- |
| O=C(NCc1nc2ccccc2[nH]1)C1=C[C@H](c2ccc(Br)cc2)C[C@H](OCc2ccc(CO)cc2)O1 | 17.2% |
| Cc1ccc2[nH]c3nc(SCC(=O)Nc4ccc(C(F)(F)F)cc4)nnc3c2c1 | 4.54% |
| COc1ccc(OCC(O)CNC(=O)Nc2ccc(Cl)cc2)cc1 (centres undefined) | 0.31% |
| O=C(Cn1cc(C(=O)C(=O)N2CCOCC2)c2ccccc21)NCc1ccccc1 | 10.3% |
| O=C(Cn1cc(C(=O)COc2ccccc2)c2ccccc21)Nc1cccc(C(F)(F)F)c1 | 3.08% |
| Cc1ccc(NC(=O)CN(C)C(=O)CCSc2ccc(F)cc2)cc1 | -21.5% |
| CCO[C@H]1OC(C(=O)NCc2nc3ccccc3[nH]2)=C[C@@H](c2ccc(Br)cc2)[C@@H]1CCCO | 11.7% |
| CC(=O)c1ccc(N2CCN(C(=O)CCCn3c(=O)[nH]c4ccc(Br)cc4c3=O)CC2)cc1 | 7.87% |
| CCc1ccc2[nH]c3nc(SCC(=O)NCc4cccc(OC)c4)nnc3c2c1 | 13.1% |
| CCc1ccc2c(c1)c1nnc(SCC(=O)Nc3ccc4c(c3)OCO4)nc1n2C | 5.87% |
| O=C(NCc1nc2ccccc2[nH]1)C1=C[C@H](c2ccc(Br)cc2)C[C@H](OCCCCO)O1 | -2.4% |
| CCC(=O)c1cn(CC(=O)Nc2cccc(C(F)(F)F)c2)c2ccccc12 | -3.88% |
| Cc1cc2cc(C(=O)N3CCCC(c4nc5ccccc5[nH]4)C3)ccc2o1 (centres undefined) | -1.3% |
| O=C(NCc1nc2ccccc2[nH]1)C1=C[C@@H](c2ccc(Br)cc2)C[C@@H](OCCCCO)O1 | 29% |
| CC(=O)c1c[nH]c(C(=O)NCc2cccc(C(F)(F)F)c2)c1 | 43.8% |
| COc1cccc(NC(=O)C2CC(=O)n3c(nc4ccccc43)N2)c1 (centres undefined) | 9.79% |
| O=C(CSC1CC(=O)N(c2cccc(Cl)c2)C1=O)Nc1ccc(Br)cc1 (centres undefined) | 1.19% |

From PubChem BioAssay AID743061 (The Scripps Research Institute Molecular Screening Center, 2013)
